S100A4 MyoIIA: S100A4-myosin IIA interaction inhibition; P26447; S100A4/TAMRA-MyoIIA peptide fluorescence polarization; inhibition, % at 10.7 µM; 360,000 compounds, 0.14% hits; AID 652163;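 active means mean inhibition of at least 70% across replicates, with every replicate also reaching that level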
Target sequence (P26447 whole entry, looked up): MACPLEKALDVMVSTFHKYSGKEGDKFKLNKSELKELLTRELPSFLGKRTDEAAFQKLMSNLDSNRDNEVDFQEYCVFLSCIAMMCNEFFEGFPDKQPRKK
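Test system: S100A4 monomer protein; Medium: HEPES pH 7.2 with CaCl2, KCl, NaCl, DTT, Triton; Probe or stimulus: TAMRA-labelled myosin IIA heavy-chain peptide probe, 5 nM; Doses: one dose per compound; Times: polarization read 5 min after assay mix addition, stable 5–60 min; Benchmarks: neutral control DMSO, positive control TFP.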
FGF22 binding-1: FGF22 (human) thermal shift binding; activity (Tm shift, normalised), % at 9.99 µM; recombinant FGF22 thermal shift, SYPRO orange fluorescence; percent of sucrose octasulfate shift, DMSO zero; Q9HCT0; AID 651658; 340,000 compounds, 1.5% hits;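 active means mean Tm shift, scaled 0 neutral to 100 positive control, at about 1.3% or above, every replicate too, limit read from the data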
Target sequence (Q9HCT0 whole entry, looked up): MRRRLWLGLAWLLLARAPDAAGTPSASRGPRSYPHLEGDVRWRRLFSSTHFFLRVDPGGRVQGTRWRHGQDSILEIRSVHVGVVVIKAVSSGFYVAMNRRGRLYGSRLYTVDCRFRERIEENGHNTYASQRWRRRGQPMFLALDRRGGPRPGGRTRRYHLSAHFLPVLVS
E-sel inducer: induces E-selectin expression in human endothelial cells; HUVEC E-selectin immunofluorescence imaging; normalized: neutral wells 0, TNF-alpha wells 100; 260,000 compounds, 0.37% hits; activation, % at 7.58 µM;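 active means mean E-selectin-positive cell signal at least 10% of the positive control, reached in at least 60% of replicates, without over 20% cell loss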
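System: HUVEC, human umbilical vein endothelial cells; quantity: 3,000 cells/well; buffer or medium: EGM-2 medium, gelatin-coated wells; dosing: single-point compound dose; detection: immunofluorescence imaging; evaluation: % PE-positive cells; benchmarks: TNF-alpha, DMSO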
HIV Env fusion: HIV envelope-mediated fusion inhibition; HeLa-JRFL Env/CEM21 cell fusion, luciferase; inhibition, % at 12.3 µM; 360,000 compounds, 1.1% hits;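 active means mean replicate inhibition score of at least 50 and every replicate individually at or above 50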;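 further: 0% = plate neutral controls and 100% = maraviroc near 300 nM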
F508del corr: correctors of CFTR F508del function in bronchial epithelial cells; activity (quench increase), % at 7.58 µM; 350,000 compounds, 0.36% hits; CFBE cells, YFP halide quenching; stimulated with forskolin plus potentiator P3; % fluorescence drop versus neutral controls;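 active means mean added fluorescence quench of at least 8% versus neutral control, with both replicates also reaching 8%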;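 further: cells transiently co-express mutant CFTR-F508del with the halide-sensitive YFP; corrector assay measuring rescue of mutant channel to the surface after 24 h compound exposure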
FGF22 binding-2: FGF22 (human) binding in thermal shift. thermal shift activity, °C (ΔTm) at 38 µM. recombinant FGF22 thermal shift, SYPRO orange fluorescence. 1,000 compounds, 2% hits. shares compounds with FGF22 binding-1;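 active means fitted rise in melting shift crosses a set limit at or below the top valid dose tested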
FGF22 TSA: FGF22 (human) binding by thermal shift; shares compounds with FGF22 binding-1; Thermal shift assay, SYPRO orange, melting temperature shift; Tm shift (activity), % at 38 µM; 50 tested, under 10 active;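 active means compounds whose fitted dose curve of melting temperature shift rises past a set threshold within the tested doses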
SYPRO no-protein: shows thermal shift signal without protein, FGF22 counter-screen. compound-only SYPRO orange thermal shift counter-screen, no protein. 1,000 compounds, 2% hits. shares compounds with FGF22 binding-1. AID 743019. AC50, µM (highest dose often 38 µM);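 active means rising signal whose fitted curve reaches the 0.54 level within the top valid dose, showing a melting point, actives reach about 13 µM in these data; inactive means the rest, including activity in the opposite direction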; further: value is where the raw curve crosses a fixed level and not half-maximal
* = called active by the depositor; i = inactive; u = inconclusive; x = not tested or not shown; [ ] = remark or other dose. Shown are actives, neighbours in structure and some others; about 2.7% of the full set was active somewhere.

SMILES | S100A4 MyoIIA | FGF22 binding-1 | E-sel inducer | HIV Env fusion | F508del corr | FGF22 binding-2 | SYPRO no-protein | others
COc1ccc(S(=O)(=O)N(C)C[C@H]2OCc3cn(nn3)CCCC(=O)N([C@@H](C)CO)C[C@H]2C)cc1 | 1 | 0 | 0 | 0[16.7 µM] | -4 | x | x
C/C=C/c1ccc([C@@H]2[C@H](CO)N(CC3CC3)C23CN(C(=O)COC)C3)cc1 | 0 | x | 0 | -6[16.7 µM] | -3 | x | x
O=C(NCC[C@@H]1CC[C@@H](NC(=O)Nc2cc(F)ccc2F)[C@@H](CO)O1)Nc1ccc(F)cc1 | 7 | 1.3* | 0 | 19[16.7 µM] | -1 | 0.15 | i
COCC(=O)N1C[C@@H](C)[C@H](OC)CN(C)C(=O)c2ccc(NC(=O)NC(C)C)cc2OC[C@@H]1C | -1 | 2.2* | 0 | x | 2 | 0.032[42 µM] | i
O=c1[nH]c2cc3c(cc2cc1CN(Cc1ccco1)C(=S)NCC1CCCO1)OCCO3 (stereo not given) | -11 | 42 | x | -17 | 6 | x | x
CO[C@H]1CN(C)C(=O)c2ccc(NC(C)=O)cc2OC[C@H](C)N(Cc2ccc(F)cc2)C[C@@H]1C | 9 | 0 | 0 | x | 2 | x | x
CC(=O)Nc1ccc(/C=N/NC(=O)c2cccc(S(=O)(=O)N3CCOCC3)c2)cc1 | -4 | 0 | x | 13 | x | x | x
Cc1ccc(S(=O)(=O)NCC[C@@H]2CC[C@H](NC(=O)c3ccccn3)[C@@H](CO)O2)cc1 | -4 | 0 | 0 | -5[16.7 µM] | 2 | x | x
COc1ccc(OC)c(Nc2ccc(Nc3cc(OC)ccc3OC)nn2)c1 | -1 | 1.8* | x | x | 4 | -0.071 | i
COc1ccc([C@@H]2[C@@H]3C(=O)N(C(C)(C)C)C(=O)[C@@H]3[C@]3(Cc4ccccc4)C(=O)N(c4ccc(OC)cc4)C(=O)N23)cc1 | -1 | 0 | 0 | -11 | 3 | x | x
C[C@@H]1CN([C@@H](C)CO)C(=O)c2cccc(NC(=O)Nc3ccc(F)cc3)c2O[C@H]1CN(C)S(=O)(=O)c1cccs1 | u | 0 | 0 | 11[16.7 µM] | 4 | x | x
C[C@@H]1CN([C@H](C)CO)C(=O)Cc2cc(NS(=O)(=O)c3cccs3)ccc2O[C@@H]1CN(C)S(C)(=O)=O | -35 | 0 | -6 | 6[16.7 µM] | 4 | x | x
CCNC(=O)C1(C)CCN(Cc2ccc(OC(F)(F)F)cc2)C1 (stereo not given) | -2 | 1.4* | 0 | x | -2 | -0.008 | i
CCc1cccc(NS(=O)(=O)c2ccc3c(c2)NC(=O)CC(=O)N3)c1 | 11 | 1.7* | x | -1 | 0 | 0.08 | i
CCCCNC(=O)C1C(c2ccc(C(F)(F)F)cc2)=Nc2ccccc2N1C(=O)c1cccc(C(F)(F)F)c1 (stereo not given) | -19 | 0 | 0 | 26 | 1 | x | x
O=C(NCC1CC1)c1onc(CSc2ccc(F)cc2)c1C(=O)NCC1CC1 | -2 | 37* | 0 | 17 | 1 | -0.12 | 11µM*
O=C(NCC[C@H]1CC[C@@H](NS(=O)(=O)c2cccc(F)c2)[C@H](CO)O1)C1CCC1 | 6 | 0 | 0 | -4[16.7 µM] | 1 | x | x
O=Cc1cc(N=Nc2cccc(C(=O)O)c2)ccc1O | -3 | 2.0* | x | 0 | 1 | 0.065 | i
COc1ccccc1N(C)S(=O)(=O)c1ccc(C(=O)Nc2ccc(C(N)=O)cc2)cc1 | 10 | 1.7* | 0 | x | 0 | -0.094 | i
C[C@@H]1CN([C@H](C)CO)S(=O)(=O)c2ccc(C3=CCCC3)cc2O[C@@H]1CN(C)C(=O)Nc1ccc2c(c1)OCO2 | -1 | 1.2* | 1 | 4[16.7 µM] | -2 | -0.49 | i
O=[N+]([O-])c1ccc(Nc2c3ccccc3nc3ccccc23)cc1 | 2 | 0 | x | 31 | 1 | x | x
O=C(N[C@H]1C=C[C@H](CC(=O)N2CCCCC2)O[C@H]1CO)c1cccc(F)c1 | -40 | 1.5* | 0 | -15[16.7 µM] | -3 | x | i
